Screening data as filed in PubChem BioAssay.
Ab BasE inh = BasE siderophore biosynthesis inhibition. purified BasE, fluorescence polarization binding displacement. inhibition, % (no concentration beside the values). 84,000 tested, 0.1% active. AID 485350; in the data active means inhibition above about 25%, passing the limit was not always enough;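 further: 0% = negative plate control signal and 100% = positive plate control signal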
LANA-nucl inh = LANA-nucleosome interaction inhibition | FITC-LANA1-23 / chicken nucleosome fluorescence polarization; hits give low values | z-score (concentration not given with the values) | 51,000 tested, 0.3% active;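 active means both repeat wells score below -2 in polarization z-score versus plate sample wells, excluding overly bright wells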
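System – purified chicken nucleosomes with FITC-labelled LANA N-terminal peptide (1-23) · Amount – 240 nM purified chicken nucleosomes (480 nM peptide binding sites), final · Also added – 50 nM FITC-LANA1-23 probe · Medium – TEN-BT buffer, pH 7.5 · Incubation – compound with peptide–nucleosome mix 10–45 min at room temperature · Detection – fluorescence polarization, ex 480 nm, em 535 nm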
Numbers without * were called inactive; x = no result shown. The entries come from a sample that favours hits as a whole.

SMILES	Ab BasE inh	LANA-nucl inh
CN(C)C(=O)Oc1cccc2cccnc12	0	-0.69
CCn1nc(-c2ccccc2)nc2c(=O)n(C)c(=O)nc1-2	8	-9.3*
CC(=O)Oc1ccc(Cl)c2cccnc12	30*	0.18
C=CCn1cc(C=C2C(=O)NC(=O)NC2=O)c2ccccc21	4	-2.5*
CC(C)NP(=O)(c1ccccc1)C(C)(C)C (centres undefined)	3	x
C=CCN1CC[C@]23c4c5ccc(O)c4O[C@H]2/C(=N/N=C2\CC[C@@]4(O)[C@H]6Cc7ccc(O)c8c7[C@@]4(CCN6CC=C)[C@H]2O8)CC[C@@]3(O)[C@H]1C5	x	-0.78
Cc1cccc(-n2c(-c3ccco3)nc3ccccc3c2=O)c1	-1	-0.6
O=C(N1CCC2(CC1)OCCO2)C(F)(F)F	-2	0.33
O=C1NC(=O)C(=Cc2cn(CCOc3ccc4c(c3)OCO4)c3ccccc23)C(=O)N1	1	x
